What is called IC50 is the concentration that inhibits the measured activity by half. A lower IC50 goes with greater potency.

The structures appear in SMILES notation.

For one assay, the target named is T1, Acetylcholinesterase (Rattus norvegicus, UniProt P37136).
T1 sequence (P37136 whole entry): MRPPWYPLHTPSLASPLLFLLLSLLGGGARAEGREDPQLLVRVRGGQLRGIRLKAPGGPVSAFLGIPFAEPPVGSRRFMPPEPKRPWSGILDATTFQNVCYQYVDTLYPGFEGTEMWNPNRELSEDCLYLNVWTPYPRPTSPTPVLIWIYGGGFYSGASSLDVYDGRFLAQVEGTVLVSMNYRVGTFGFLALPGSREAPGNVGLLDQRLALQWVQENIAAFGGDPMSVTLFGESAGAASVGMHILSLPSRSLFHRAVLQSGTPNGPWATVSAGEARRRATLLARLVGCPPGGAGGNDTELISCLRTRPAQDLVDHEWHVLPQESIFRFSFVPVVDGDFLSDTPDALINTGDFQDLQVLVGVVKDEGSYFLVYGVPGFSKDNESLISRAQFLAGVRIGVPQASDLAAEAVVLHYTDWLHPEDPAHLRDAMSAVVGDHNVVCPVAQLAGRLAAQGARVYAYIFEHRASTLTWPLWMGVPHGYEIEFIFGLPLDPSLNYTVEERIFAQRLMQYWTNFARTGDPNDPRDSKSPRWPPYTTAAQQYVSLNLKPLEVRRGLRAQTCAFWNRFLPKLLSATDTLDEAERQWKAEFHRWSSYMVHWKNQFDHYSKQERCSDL
Kind of assay: Inhibition of AChE in rat cortex […].

In the next assay the target is Butyrylcholinesterase (Rattus norvegicus, UniProt Q9JKC1). Kind of assay: Inhibition of BuChE in rat serum. The class given is cell-free. In a few lines: (§1)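 Modified Ellman colorimetric cholinesterase assay. The AChE source was rat cortex homogenate and the BuChE source was rat serum. Inhibition was measured against each enzyme, and selectivity was taken as the BuChE IC50 over the AChE IC50.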

For a further assay, the species on record is Rattus norvegicus. Kind of assay: Selectivity ratio of IC50 for rat BuChE to rat IC50 for AchE. In a few lines:
as §1

Butyrylcholinesterase, sequence (Q9JKC1 whole entry): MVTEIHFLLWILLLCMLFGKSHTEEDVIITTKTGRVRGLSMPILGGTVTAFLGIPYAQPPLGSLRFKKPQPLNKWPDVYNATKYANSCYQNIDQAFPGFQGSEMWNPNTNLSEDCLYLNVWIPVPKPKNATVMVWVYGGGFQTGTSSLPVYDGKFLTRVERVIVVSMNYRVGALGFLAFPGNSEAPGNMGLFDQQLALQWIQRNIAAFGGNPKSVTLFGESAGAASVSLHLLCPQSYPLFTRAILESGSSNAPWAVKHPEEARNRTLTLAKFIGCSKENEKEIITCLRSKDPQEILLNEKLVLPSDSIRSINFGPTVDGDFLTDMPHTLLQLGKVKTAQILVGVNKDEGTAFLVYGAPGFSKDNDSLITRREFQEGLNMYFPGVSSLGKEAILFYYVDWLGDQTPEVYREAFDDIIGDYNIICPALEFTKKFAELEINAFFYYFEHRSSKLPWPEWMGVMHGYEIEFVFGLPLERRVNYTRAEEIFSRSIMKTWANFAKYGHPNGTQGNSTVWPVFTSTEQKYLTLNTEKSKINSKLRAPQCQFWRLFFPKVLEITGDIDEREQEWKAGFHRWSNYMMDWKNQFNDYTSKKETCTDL

As for `CC1=C[C@H]2Cc3[nH]c(=O)ccc3[C@@]3(C1)[C@@H]2CCCN3C(=O)CN(C)CCCCCCCCCCN(C)Cc1ccc(F)cc1`, the values for the IC50 at Acetylcholinesterase and against Butyrylcholinesterase were 52 nM and 3480 nM, respectively. Also, the Ratio IC50 in the assay filed under Rattus norvegicus was 67.
As to `CC1=C[C@H]2Cc3[nH]c(=O)ccc3[C@@]3(C1)[C@@H]2CCCN3CCCN1CCCN(CCCN2CCC[C@@H]3[C@H]4C=C(C)C[C@]32c2ccc(=O)[nH]c2C4)CC1`, the IC50 against Acetylcholinesterase stood at 332 nM.
On the same count and under the same terms, with `COc1ccccc1CN(C)CCCCCCCCCCCCN(C)CC(=O)N1CCC[C@@H]2[C@H]3C=C(C)C[C@]21c1ccc(=O)[nH]c1C3` the figure was 62.2 nM.
Take `CC1=C[C@H]2Cc3[nH]c(=O)ccc3[C@@]3(C1)[C@@H]2CCCN3C(=O)CCN(C)CCCCCCN(C)CCC(=O)N1CCC[C@@H]2[C@H]3C=C(C)C[C@]21c1ccc(=O)[nH]c1C3`: the results for the IC50 on Acetylcholinesterase and on Butyrylcholinesterase were 35.9 nM and 67900 nM, respectively. Moreover, the Ratio IC50 in the assay listed under Rattus norvegicus came out at 1890.
In the case of `CC1=C[C@H]2Cc3[nH]c(=O)ccc3[C@@]3(C1)[C@@H]2CCCN3CCN(C)CCCCCCCCN(C)CCN1CCC[C@@H]2[C@H]3C=C(C)C[C@]21c1ccc(=O)[nH]c1C3`, the IC50 against Acetylcholinesterase worked out at 20.1 nM.
Turning to `CC1=C[C@H]2Cc3[nH]c(=O)ccc3[C@]3(C1)NCCC[C@H]23`, the Ratio IC50 in the assay listed under Rattus norvegicus was 12.
Compound `CC1=C[C@H]2Cc3[nH]c(=O)ccc3[C@@]3(C1)[C@@H]2CCCN3C(=O)CN(C)CCCCCCCCCCN(C)Cc1ccccn1` yielded an IC50 against Acetylcholinesterase of 42 nM.
The same measure, in the same setting: with `CC1=C[C@H]2Cc3[nH]c(=O)ccc3[C@@]3(C1)[C@@H]2CCCN3CCN(C)CCN(C)CCN1CCC[C@@H]2[C@H]3C=C(C)C[C@]21c1ccc(=O)[nH]c1C3` the figure was 3480 nM; with `CC1=C[C@H]2Cc3[nH]c(=O)ccc3[C@@]3(C1)[C@@H]2CCCN3C(=O)CN(C)CCCCCCCCN(C)Cc1ccccn1`, 41.2 nM; with `CCCN(CCN1CCC[C@@H]2[C@H]3C=C(C)C[C@]21c1ccc(=O)[nH]c1C3)CCN1CCC[C@@H]2[C@H]3C=C(C)C[C@]21c1ccc(=O)[nH]c1C3`, 1010 nM.
For the compound `CC1=C[C@H]2Cc3[nH]c(=O)ccc3[C@@]3(C1)[C@@H]2CCCN3C(=O)CN(C)CCCCCCCCCCN(C)Cc1cccnc1`, at Butyrylcholinesterase, 12900 nM corresponded to half-maximal inhibition (IC50).
As for `CC1=C[C@H]2Cc3[nH]c(=O)ccc3[C@@]3(C1)[C@@H]2CCCN3C(=O)CN(C)CCCN(C)CC(=O)N1CCC[C@@H]2[C@H]3C=C(C)C[C@]21c1ccc(=O)[nH]c1C3`, the IC50 was found to be 471 nM at Acetylcholinesterase and 60000 nM at Butyrylcholinesterase. In addition, in the assay filed under Rattus norvegicus, the Ratio IC50 turned out to be 127.
`CC1=C[C@H]2Cc3[nH]c(=O)ccc3[C@@]3(C1)[C@@H]2CCCN3CCN(C)CCCCCCN(C)CCN1CCC[C@@H]2[C@H]3C=C(C)C[C@]21c1ccc(=O)[nH]c1C3`: at Acetylcholinesterase, inhibition was half-maximal at 78.4 nM (IC50).
Regarding `CC1=C[C@H]2Cc3[nH]c(=O)ccc3[C@@]3(C1)[C@@H]2CCCN3CCCN(C)CCCCCCCCN(C)CCCN1CCC[C@@H]2[C@H]3C=C(C)C[C@]21c1ccc(=O)[nH]c1C3`, at Acetylcholinesterase, the midpoint of inhibition, the IC50, lay at 40.6 nM.
As for `CC1=C[C@H]2Cc3[nH]c(=O)ccc3[C@@]3(C1)[C@@H]2CCCN3CCN1CCCN(CCN2CCC[C@@H]3[C@H]4C=C(C)C[C@]32c2ccc(=O)[nH]c2C4)CC1`, in the assay listed under Rattus norvegicus, the Ratio IC50 is 573.
`CC1=C[C@H]2Cc3[nH]c(=O)ccc3[C@@]3(C1)[C@@H]2CCCN3C(=O)CN(C)CCCCCCN(C)Cc1cccc2ccccc12` showed an IC50 against Acetylcholinesterase of 124 nM.
The same measure, in the same setting: next, `CC1=C[C@H]2Cc3[nH]c(=O)ccc3[C@@]3(C1)[C@@H]2CCCN3CCN(CCN1CCC[C@@H]2[C@H]3C=C(C)C[C@]21c1ccc(=O)[nH]c1C3)C1CC1`: 695 nM; `CC1=C[C@H]2Cc3[nH]c(=O)ccc3[C@@]3(C1)[C@@H]2CCCN3C(=O)CN(C)CCCCCCCCCCN(C)Cc1cccc2ccccc12`: 121 nM; `CC1=C[C@H]2Cc3[nH]c(=O)ccc3[C@@]3(C1)[C@@H]2CCCN3CCCN(C)CCCCCCN(C)CCCN1CCC[C@@H]2[C@H]3C=C(C)C[C@]21c1ccc(=O)[nH]c1C3`: 33.6 nM.
For the compound `CC1=C[C@H]2Cc3[nH]c(=O)ccc3[C@@]3(C1)[C@@H]2CCCN3C(=O)CN1CCN(CC(=O)N2CCC[C@@H]3[C@H]4C=C(C)C[C@]32c2ccc(=O)[nH]c2C4)CC1`, the Ratio IC50 in the assay filed under Rattus norvegicus is greater than 157.
On Acetylcholinesterase, `CC1=C[C@H]2Cc3[nH]c(=O)ccc3[C@@]3(C1)[C@@H]2CCCN3C(=O)CN1CCCN(CC(=O)N2CCC[C@@H]3[C@H]4C=C(C)C[C@]32c2ccc(=O)[nH]c2C4)CC1` gave an IC50 of 204 nM. Further, in the assay filed under Rattus norvegicus, the Ratio IC50 worked out at 838.
For the compound `CC1=C[C@H]2Cc3[nH]c(=O)ccc3[C@@]3(C1)[C@@H]2CCCN3C(=O)CN(C)CCCCCCCCCCCCN(C)Cc1ccccn1`, on Acetylcholinesterase, it took 65.8 nM to reach half-maximal inhibition (IC50).
The same measure, in the same setting: next, `CC1=C[C@H]2Cc3[nH]c(=O)ccc3[C@@]3(C1)[C@@H]2CCCN3CCCN(C)CCCCCCCCCCN(C)CCCN1CCC[C@@H]2[C@H]3C=C(C)C[C@]21c1ccc(=O)[nH]c1C3`: 26.2 nM; `CC1=C[C@H]2Cc3[nH]c(=O)ccc3[C@@]3(C1)[C@@H]2CCCN3C(=O)CCN1CCCN(CCC(=O)N2CCC[C@@H]3[C@H]4C=C(C)C[C@]32c2ccc(=O)[nH]c2C4)CC1`: 179 nM.
The same measure, in the same setting: next, `CC1=C[C@H]2Cc3[nH]c(=O)ccc3[C@@]3(C1)[C@@H]2CCCN3CCN(C)CCCN(C)CCN1CCC[C@@H]2[C@H]3C=C(C)C[C@]21c1ccc(=O)[nH]c1C3`: 416 nM; `CC1=C[C@H]2Cc3[nH]c(=O)ccc3[C@@]3(C1)[C@@H]2CCCN3C(=O)CN(C)CCCCCCCCCCCCN(C)Cc1ccc(F)cc1`: 309 nM; `CC1=C[C@H]2Cc3[nH]c(=O)ccc3[C@@]3(C1)[C@@H]2CCCN3C(=O)CN(C)CCCCCCCCCCCCN(C)CC(=O)N1CCC[C@@H]2[C@H]3C=C(C)C[C@]21c1ccc(=O)[nH]c1C3`: 53.4 nM.
The same measure, in the same setting: with `CC1=C[C@H]2Cc3[nH]c(=O)ccc3[C@@]3(C1)[C@@H]2CCCN3C(=O)CN(CC(=O)N1CCC[C@@H]2[C@H]3C=C(C)C[C@]21c1ccc(=O)[nH]c1C3)C1CC1` the figure was 1000 nM.
Regarding `CC1=C[C@H]2Cc3[nH]c(=O)ccc3[C@@]3(C1)[C@@H]2CCCN3CCCN1CCN(CCCN2CCC[C@@H]3[C@H]4C=C(C)C[C@]32c2ccc(=O)[nH]c2C4)CC1`, the IC50 on Acetylcholinesterase is 202 nM.
Same read-out and setting: with `CC1=C[C@H]2Cc3[nH]c(=O)ccc3[C@@]3(C1)[C@@H]2CCCN3C(=O)CN(C)CCCCCCCCCCN(C)Cc1ccncc1` the figure was 50 nM.
Regarding `CCCN(CC(=O)N1CCC[C@@H]2[C@H]3C=C(C)C[C@]21c1ccc(=O)[nH]c1C3)CC(=O)n1c2c(ccc1=O)[C@@]13CC(C)=C[C@@H](C2)[C@H]1CCCN3`, the IC50 against Acetylcholinesterase was 157 nM. This IC50 lies about 3.1-fold higher than the previous one.
On the same count and under the same terms, next, `CC1=C[C@H]2Cc3[nH]c(=O)ccc3[C@@]3(C1)[C@@H]2CCCN3C(=O)CN(C)CCCCCCCCN(C)Cc1ccc(F)cc1`: 56.5 nM.
On the same count and under the same terms, with `CC1=C[C@H]2Cc3[nH]c(=O)ccc3[C@@]3(C1)[C@@H]2CCCN3C(=O)CN(C)CCN(C)CC(=O)N1CCC[C@@H]2[C@H]3C=C(C)C[C@]21c1ccc(=O)[nH]c1C3` the figure was 1020 nM.
`CC1=C[C@H]2Cc3[nH]c(=O)ccc3[C@@]3(C1)[C@@H]2CCCN3C(=O)CCN1CCN(CCC(=O)N2CCC[C@@H]3[C@H]4C=C(C)C[C@]32c2ccc(=O)[nH]c2C4)CC1` had an IC50 at Acetylcholinesterase of 170 nM. This IC50 is about 6-fold lower than that of the compound before.

The record behind these values is ChEMBL document CHEMBL1146308 (Bioorg Med Chem, 2007).
